Drug metabolism data for two compounds are collected here from ChEMBL document CHEMBL3526062, “Role of human UDP-glucuronosyltransferases in the biotransformation of the triazoloacridinone and imidazoacridinone antitumor agents C-1305 and C-1311: highly selective substrates for UGT1A10” (Drug Metab Dispos, 2012).

Data set [1] can be described thus: Drug metabolism in human intestinal microsomes assessed as metabolite formation treated with C-1311 for 60 mins by ESI-MS/UV-vis spectroscopy in presence of 3 mM UDP-GlcUA. Type of data set: ADME, Intestine, Microsome. The conditions noted are these: 1 h. In short, it runs like this:
(§1)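 Protein (5 μg UGT1A10 or microsomal) incubated with 0.2 mM substrate and 3 mM UDP-GlcUA, 60 min. HPLC on C18 at 25°C with a 15–80% methanol gradient in 0.05 M ammonium formate pH 3.4 at 1 ml/min. ESI positive-ion MS and UV/Vis spectra taken from the peaks. Glucuronide confirmed by 60 min further treatment with 1000 U E. coli β-glucuronidase.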

The next data set concerns Liver microsome. Description: Drug metabolism in human liver microsomes assessed as metabolite formation treated with C-1311 for 60 mins by ESI-MS/UV-vis spectroscopy in presence of 3 mM UDP-GlcUA. Type of data set: ADME. The conditions noted are these: 1 h. In short, it runs like this:
as §1

Data set [2] deals with T1, UDP-glucuronosyltransferase 1A9 (Homo sapiens, UniProt O60656).
T1 sequence (O60656 whole entry): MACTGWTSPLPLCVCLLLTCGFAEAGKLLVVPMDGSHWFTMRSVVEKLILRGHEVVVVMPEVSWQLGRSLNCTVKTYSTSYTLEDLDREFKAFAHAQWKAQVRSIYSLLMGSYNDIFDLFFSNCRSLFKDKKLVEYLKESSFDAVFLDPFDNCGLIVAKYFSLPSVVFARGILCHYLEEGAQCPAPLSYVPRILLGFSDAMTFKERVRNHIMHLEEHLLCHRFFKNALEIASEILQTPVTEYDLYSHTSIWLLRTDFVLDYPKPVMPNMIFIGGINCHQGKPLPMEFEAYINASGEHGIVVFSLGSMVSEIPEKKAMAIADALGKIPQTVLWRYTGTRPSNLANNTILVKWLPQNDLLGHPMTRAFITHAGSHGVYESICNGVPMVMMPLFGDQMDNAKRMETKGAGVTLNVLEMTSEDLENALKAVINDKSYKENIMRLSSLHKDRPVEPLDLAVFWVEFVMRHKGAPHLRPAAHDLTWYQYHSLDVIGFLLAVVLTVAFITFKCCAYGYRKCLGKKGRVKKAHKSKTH
The data set is described as follows: Activity of human recombinant UGT1A9 expressed in baculovirus-infected Sf9 cells assessed as enzyme-mediated glucuronidation per mg protein at 235 uM after 60 mins by Michaelis-Menten equation in presence of 3 mM UDP-GlcUA. As to conditions: sf9, 1 h. It is filed as ADME.

Data set [3] concerns the target T1, UDP-glucuronosyltransferase 1A9. Description: Drug metabolism assessed as human recombinant UGT1A9-mediated compound formation treated with C-1305 for 60 mins by ESI-MS/UV-vis spectroscopy in presence of 3 mM UDP-GlcUA. It is filed as ADME. As to conditions: recombinant enzyme, 1 h. The method in brief: (§2)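 Recombinant human UGT1A1 or UGT1A9 (5 μg protein), or single-donor human liver or intestinal microsomes (20 μg), incubated in Tris-HCl pH 7.4 with 5 mM MgCl2, 5 mM saccharolactone, 2% DMSO and 100 or 200 μM substrate. Started with UDP-GlcUA, 60 min at 37°C, in triplicate. Product identified by HPLC with positive-ion ESI-MS and UV/Vis spectra, and confirmed by β-glucuronidase hydrolysis.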

The target in data set [4] is T2, UDP-glucuronosyltransferase 1A1 (Homo sapiens, UniProt P22309).
T2 sequence (P22309 whole entry): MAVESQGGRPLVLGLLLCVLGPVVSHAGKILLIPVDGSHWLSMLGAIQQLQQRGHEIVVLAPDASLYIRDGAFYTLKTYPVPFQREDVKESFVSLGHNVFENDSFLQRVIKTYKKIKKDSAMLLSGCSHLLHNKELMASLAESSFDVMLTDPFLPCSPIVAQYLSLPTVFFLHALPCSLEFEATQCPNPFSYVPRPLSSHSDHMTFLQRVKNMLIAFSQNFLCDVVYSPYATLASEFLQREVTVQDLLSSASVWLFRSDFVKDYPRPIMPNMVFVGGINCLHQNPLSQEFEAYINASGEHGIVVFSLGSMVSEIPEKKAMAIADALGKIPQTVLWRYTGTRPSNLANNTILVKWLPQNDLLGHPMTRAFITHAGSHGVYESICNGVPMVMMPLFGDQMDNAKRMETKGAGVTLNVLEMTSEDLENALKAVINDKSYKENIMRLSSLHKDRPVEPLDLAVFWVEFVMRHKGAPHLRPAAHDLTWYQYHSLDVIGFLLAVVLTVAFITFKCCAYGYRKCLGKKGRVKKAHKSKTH
The data set is described as follows: Drug metabolism assessed as human recombinant UGT1A1-mediated compound formation treated with C-1305 for 60 mins by ESI-MS/UV-vis spectroscopy in presence of 3 mM UDP-GlcUA. Type of data set: ADME. As to conditions: recombinant enzyme, 1 h. In short, it runs like this:
as §2

Data set [5] has as its target T1, UDP-glucuronosyltransferase 1A9. Description: Activity of human recombinant UGT1A9 expressed in baculovirus-infected Sf9 cells assessed as enzyme-mediated glucuronidation per mg protein at 300 uM after 60 mins by Michaelis-Menten equation in presence of 3 mM UDP-GlcUA. It is filed as ADME. The conditions noted are these: sf9, 1 h.

For the compound `CCN(CC)CCNc1ccc2ncn3c4ccc(O)cc4c(=O)c1c23` [C-1311], the Drug metabolism result in data set [1] was “metabolite_detected”; in the data set with Liver microsome, “metabolite_detected”; in data set [2] it was 0.14 nmol/min/mg.
As for `CN(C)CCCNc1ccc2nnn3c4ccc(O)cc4c(=O)c1c23`, the Drug metabolism result is “metabolite_detected” in data set [3], “metabolite_detected” in data set [4] and 0.15 nmol/min/mg in data set [5].
